Shown are actives, neighbours in structure and some others; about 1.5% of the full set was active somewhere.
Jurkat NFkB inh = lowers PMA/ionomycin-induced NF-kB signal in Jurkat cells; inhibition, % at 4 µM; PMA/ionomycin-induced NF-kB luciferase reporter, luminescence; actives 0.53% (n = 330,000); in the data active = inhibition above about 50%
GASC-1 inh = human JMJD2C demethylase inhibition; actives 0.069% (n = 330,000); Q9H3R0; inhibition, % at 2.35 µM; GST-JMJD2C(1-420) H3K9me3 demethylation, DELFIA europium;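 active = more than half of a compound's replicate wells show inhibition beyond 50%, single wells judged on their own value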;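 also: signal counts dimethyl H3K9 product captured on neutravidin plate; 0% = median of DMSO wells and 100% = 0.3 times that DMSO median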
NR2E3 ag-1 = agonists of human nuclear receptor NR2E3; Q9Y5X4; GST-NR2E3/biotin-RetCOR TR-FRET, 1536-well; inhibition of corepressor binding, % at 4.78 µM; actives 0.12% (n = 320,000);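 active = percent inhibition above the cutoff of mean plus 3 SD of all tested compounds, set per screening campaign, cut at about 20% in these data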;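 also: 0% = DMSO wells and 100% = biotin wells as full block of FRET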
Target sequence (Q9Y5X4 whole entry, looked up): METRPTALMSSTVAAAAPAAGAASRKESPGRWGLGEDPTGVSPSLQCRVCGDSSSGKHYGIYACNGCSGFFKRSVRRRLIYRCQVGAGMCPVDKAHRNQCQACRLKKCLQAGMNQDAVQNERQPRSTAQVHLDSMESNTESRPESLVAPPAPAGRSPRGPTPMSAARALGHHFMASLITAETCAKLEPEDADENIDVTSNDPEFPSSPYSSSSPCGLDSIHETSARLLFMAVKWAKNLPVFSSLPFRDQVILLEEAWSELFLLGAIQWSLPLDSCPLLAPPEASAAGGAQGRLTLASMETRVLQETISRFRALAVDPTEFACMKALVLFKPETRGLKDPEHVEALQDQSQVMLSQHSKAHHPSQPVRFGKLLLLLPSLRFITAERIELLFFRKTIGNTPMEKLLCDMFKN
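Material: NR2E3–RetCOR corepressor complex / Amount: 1.35 nM GST-NR2E3 / Medium: Tris pH 7.5 / Compound: single nominal compound dose of 4.8 µM / Incubation: 5 h at 4 °C / Technique: TR-FRET, Eu(K)-anti-GST donor, streptavidin-D2 acceptor, ex 340, em 617/671 nm / Read-out basis: percent loss of FRET ratio relative to control wells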
NR2E3 ag-2 = agonists of human NR2E3 nuclear receptor | Q9Y5X4 | actives 0.35% (n = 360,000) | inhibition of corepressor binding, % at 3.98 µM | CHO-S Gal4-NCOR/VP16-NR2E3 two-hybrid, luciferase;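 active = inhibition above the mean of all tested compounds plus 3 SD, cut at about 70% in these data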;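 also: 0% = DMSO with NR2E3 transfected cells and 100% = cells lacking NR2E3 construct; higher means lower luciferase signal from less NR2E3 corepressor binding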
GalR3 antag = antagonists of human GalR3 | O60755 | HEK293 GalR3-CNG cAMP membrane potential fluorescence; galR3 body fused to GalR1 C-terminus | inhibition, % at 3 µM | actives 0.44% (n = 360,000) | AID 651719;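 active = inhibition above the screen-wide average plus 3 SD, cut at about 13% in these data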;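 also: forskolin and galanin both at EC90 stimulate the cells; cAMP rise reported by CNG channel membrane potential dye signal; 0% = forskolin plus galanin with DMSO and 100% = forskolin alone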
697 NFkB inh = inhibitors of the PMA/ionomycin-induced NF-kB reporter in 697 B cells; 697 B-cell NF-kB luciferase reporter, 16 h; AID 435022; inhibition, % at 4 µM; actives 0.33% (n = 330,000); in the data active = inhibition above about 35%
Jurkat NFkB conf = lowers PMA/ionomycin-induced NF-kB signal in Jurkat cells; actives 27% (n = 2,700); shares compounds with Jurkat NFkB inh; Jurkat NF-kB luciferase, 16 h; inhibition, % at 4 µM;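 active = inhibition reaching about 45% at 4 µM in either replicate, limit read from the data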;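 also: plate controls were PMA/ionomycin stimulated DMSO wells for no effect and unstimulated DMSO wells for full effect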
Numbers without * were called inactive; ? = inconclusive; . = no result shown.

SMILES	Jurkat NFkB inh	GASC-1 inh	NR2E3 ag-1	NR2E3 ag-2	GalR3 antag	697 NFkB inh	Jurkat NFkB conf
CC(C)(C)N1C(=O)Cc2c1nc(N)c1c(N)nc(N3CCCCC3CO)c(C#N)c21 (stereo not drawn)	55.9*	-9.3	2.8	13.1	.	-44.7	20.8
CCc1ccc(NC(=O)C(=S)NC2CCCCC2)cc1	-181.7	-3.7	2.8	-23.9	0.8	-133.2	-76.3
Cc1cc(C)c(O)c(C(=O)CC2CC(=O)NC(=O)C2)c1	.	.	.	.	-1.1	.	.
COc1cccc(N=Nc2ccc(O)c3ncccc23)c1	69.6*	1.2	-0.1	-29.6	-8.8	-79.3	15.0
O=C(Nc1ccc(N2CCCC2)c(Cl)c1)c1cccnc1	-6.0	-10.9	4.6	-43.0	-2.5	-3.3	.
Cc1ccc(-n2ncc3c2CCCC3NC(=O)CCc2cnccn2)cc1C (stereo not drawn)	-8.2	1.5	0.9	1.4	-3.3	-7.1	.
Cc1onc(-c2c(F)cccc2Cl)c1C(=O)Nc1cc(S(=O)(=O)N2CCCCC2)ccc1O	.	.	.	17.1	-4.2	.	.
Cc1ccccc1-n1nc2c(c1NC(=O)C(C)(C)C)CS(=O)(=O)C2	-0.4	0.9	-4.0	8.7	11.3	6.3	.
COc1ccc(NC(=O)C(=S)NC2CCCCC2)cc1	-156.3	10.0	-1.1	-146.7	3.3	-140.9	-48.7
CC(C)c1ccc(C(=O)N(c2ccccn2)C(C)c2ccco2)cc1 (stereo not drawn)	-165.5	-6.1	2.3	-24.3	-3.2	-46.1	-77.7
COc1ccc(C)cc1NC(=O)C(CCS(C)(=O)=O)NC(C)=O (stereo not drawn)	-6.8	-3.1	0.7	-12.4	.	-2.2	.
Cc1ccc(N/C(N)=N/c2nc(CSc3nnc(C)s3)cc(=O)[nH]2)c(C)c1	71.6*	.	1.0	-28.7	-2.8	-5.5	52.5*
COc1cc(NC(=O)c2cc(-c3ccc4c(c3)OCO4)on2)cc(OC)c1OC	66.3*	22.2	0.6	-38.1	1.4	3.5	25.4
CCOC(=O)c1sc(=NC(=O)c2ccc(F)cc2)n(C)c1C	-153.9	4.1	-1.4	-81.7	-3.3	-198.2	-121.2
N#Cc1ccccc1COC(=O)c1cc(S(=O)(=O)N2CCOCC2)ccc1F	.	.	.	-26.3	0.0	.	.
COc1ccc(C(NC(=O)C2CCN(CCOc3ccc(Cl)cc3)CC2)c2cccs2)cc1 (stereo not drawn)	.	.	.	22.6	-9.9	.	.
COC(=O)c1[nH]c2c(c1C)C(=O)CC(c1cc(OC)ccc1OC)C2 (stereo not drawn)	61.3*	-2.7	-0.6	-40.8	1.9	-26.6	29.5
C=CCNC(=S)NS(=O)(=O)c1cccs1	12.5	2.5	1.3	-10.7	-6.7	11.6	.
CN(C)S(=O)(=O)c1ccc(S(=O)(=O)NC2CCOC(C)(C)C2)cc1 (stereo not drawn)	1.8	13.7	3.7	6.8	4.2	4.4	.
Cc1ccc(OCC(=O)NCCCNC(=O)c2ccccn2)cc1	-13.1	?	2.8	-16.5	0.7	-11.3	.
O=C(NC1CCc2ccccc21)c1cc(COc2ccc(F)cc2Cl)on1 (stereo not drawn)	-2.6	-6.0	-0.9	-33.7	-1.0	-2.5	.
O=C(NCc1ccccc1)c1cccc(COc2ccc3c(c2)CCC3)c1	-5.0	-4.1	-2.9	-278.7	-3.2	-37.3	.
CC1Sc2ccc(S(=O)(=O)N(C)Cc3ccccc3)cc2NC1=O (stereo not drawn)	-2.0	4.9	2.0	-14.2	-9.1	-25.7	.
CC1=Nc2ccccc2/C1=C\c1sc(Nc2ccc(C)cc2)nc1O	52.8*	-5.8	3.2	-4.0	-1.3	-22.2	61.5*
Cc1ccccc1-c1ccc2c(c1)[C@@H]1C[C@H](N(C)C(=O)Nc3ccccc3)[C@H]([C@H](C)O)CN1CC2	.	.	.	.	-2.0	.	.
O=C(NCc1ccccn1)c1cccc(S(=O)(=O)N2CCc3ccccc32)c1	-2.6	4.4	.	23.5	-7.0	-3.6	.
Cc1ccc(C(=O)Nc2ccc(N3CCCCC3)cc2)cc1	-175.6	.	.	-125.3	-10.1	-161.3	-112.7
